# Tests used:
# [1] = system: Calf thymus DNA; assay: Binding affinity to calf thymus DNA assessed as stabilization by measuring change in melting temperature at ratio of 0.1 by UV/vis spectrophotometric; type: nucleic-acid assay; settings: Bos taurus
# [2] = system: Calf thymus DNA; assay: Binding affinity to calf thymus DNA assessed as stabilization by measuring change in melting temperature at ratio of 0.2 by UV/vis spectrophotometric; type: nucleic-acid assay; settings: Bos taurus
# [3] = Drug uptake in human A549 cells assessed as increase in intracellular boron atoms at 30 uM measured after 24 hrs by ICP-MS analysis; type: ADME, cell-based; settings: a549, 24 h
# Procedure, shortened: (§1)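 Cells seeded at 5 × 10^5/well and grown overnight at 37 °C, 5% CO2, normoxic. A549 in DMEM/10% FBS; HeLa S3 in MEM/10% FBS. Exposed to 30 μM compound for 24 h. Cells washed with PBS ×3 and digested in 60% HNO3 for 24 h at room temperature, then diluted, centrifuged and filtered. Total boron (10B+11B) measured by ICP-MS and normalized per cell from hemocytometer counts of a parallel well. Mean ± SD of triplicates.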
# [4] = Drug uptake in human HeLa S3 cells assessed as increase in intracellular boron concentration measured per cell at 30 uM measured after 24 hrs by ICP-MS analysis; type: ADME, cell-based; settings: hela s3, 24 h; procedure, shortened: as §1
# [5] = system: Calf thymus DNA; assay: Binding affinity to calf thymus DNA assessed as stabilization by measuring change in melting temperature at ratio of 1 by UV/vis spectrophotometric; type: nucleic-acid assay; settings: Bos taurus
# [6] = Drug uptake in human A549 cells assessed as increase in intracellular boron concentration measured per cell at 30 uM measured after 24 hrs by ICP-MS analysis; type: ADME, cell-based; settings: a549, 24 h; procedure, shortened: as §1
# [7] = system: Calf thymus DNA; assay: Binding affinity to calf thymus DNA assessed as stabilization by measuring change in melting temperature at ratio of 5 by UV/vis spectrophotometric; type: nucleic-acid assay; settings: Bos taurus
Structure (SMILES),Drug uptake [3],ΔTm [5] [°C],Drug uptake [6],ΔTm [7] [°C],other results
NCCCCNCCCN,–,–,–,–,ΔTm [1]: 7 °C; ΔTm [2]: 12 °C
c1cc(B2OC3(CCCCC3)C3(CCCCC3)O2)ccc1CN1CCNCCNCC1,Active,–,–,–,–
c1cc(B2OC3(CCCCC3)C3(CCCCC3)O2)ccc1CN1CCNCCNCCNCCNCC1,–,3,Active,8,Drug uptake [4]: > 2.5 fmol
c1cc(CN2CCNCCNCCNCC2)cc(B2OC3(CCCCC3)C3(CCCCC3)O2)c1,–,1,Active,6,–
c1cc(CN2CCNCCNCC2)cc(B2OC3(CCCCC3)C3(CCCCC3)O2)c1,Active,–,Active,–,–

# From ChEMBL document CHEMBL5214904, “Design, Synthesis, and Biological Evaluation of Boron-Containing Macrocyclic Polyamines and Their Zinc(II) Complexes for Boron Neutron Capture Therapy” (J Med Chem, 2021)
